SUMO HTRF inh = SUMOylation inhibition | HTRF SUMOylation assay, SAE1/SAE2 + UBC9, in vitro | P63279 | hit rate 0.36% among 290,000 | inhibition, % at 35 µM | AID 2006; in the data active = inhibition above about 50%, passing the limit was not always enough
14-3-3 Bad inh = disrupts binding of bovine 14-3-3 zeta to phospho-Bad peptide; AID 781; TR-FRET 14-3-3zeta/Dy647-pBad peptide displacement, 1 h; inhibition, % at 21.7 µM; hit rate 0.71% among 220,000;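 active = inhibition above about 70%, limit read from the data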;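 also: 0% = full 14-3-3 plus peptide FRET controls and 100% = background without 14-3-3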
Target sequence (P63103 whole entry, looked up): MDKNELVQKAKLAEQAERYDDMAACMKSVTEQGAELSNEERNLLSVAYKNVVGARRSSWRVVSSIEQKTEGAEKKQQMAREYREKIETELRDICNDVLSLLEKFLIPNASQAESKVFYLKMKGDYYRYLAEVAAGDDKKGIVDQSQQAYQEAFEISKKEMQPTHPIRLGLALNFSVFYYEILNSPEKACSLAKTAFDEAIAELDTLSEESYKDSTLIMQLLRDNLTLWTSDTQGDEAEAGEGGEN
p47phox inh = blocks human p47phox regulatory protein of NADPH oxidases; AID 1274; hit rate 0.53% among 220,000; inhibition, % at 24.7 µM; p47phox/p22phox peptide binding, fluorescence polarization, 2 h;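 active = inhibition above about 30%, limit read from the data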;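 also: 0% = p47phox with labelled peptide and 100% = labelled peptide alone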
Target sequence (P14598 whole entry, looked up): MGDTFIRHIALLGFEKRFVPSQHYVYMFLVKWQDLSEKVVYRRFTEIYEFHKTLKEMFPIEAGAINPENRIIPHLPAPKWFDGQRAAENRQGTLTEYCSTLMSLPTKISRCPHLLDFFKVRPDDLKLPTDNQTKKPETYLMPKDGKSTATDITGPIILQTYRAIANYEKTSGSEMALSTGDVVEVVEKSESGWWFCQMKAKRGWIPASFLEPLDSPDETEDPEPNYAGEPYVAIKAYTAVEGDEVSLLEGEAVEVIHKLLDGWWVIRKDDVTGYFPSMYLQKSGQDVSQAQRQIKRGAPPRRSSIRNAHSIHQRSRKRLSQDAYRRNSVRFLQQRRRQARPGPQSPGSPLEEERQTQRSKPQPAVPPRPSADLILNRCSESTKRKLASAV
eIF4E-4G inh = eIF4E/eIF4G interaction inhibition in translation initiation; P63073+Q04637; TR-FRET eIF4E-eIF4GI(517-606) binding, 2 h; inhibition, % at 21.7 µM; hit rate 0.37% among 220,000; AID 782;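 active = inhibition above about 30%, limit read from the data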;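 also: 0% = full FRET control wells and 100% = background wells lacking eIF4GI fragment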
p97 inhibitor = human p97 ATPase inhibition | inhibition, % at 8 µM | recombinant p97 ATPase, Kinase-Glo ATP luminescence, 3 h | P55072 | AID 1481 | hit rate 0.42% among 220,000;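 also: 0% = DMSO vehicle and 100% = wells lacking enzyme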
TbMetRS inhib = Trypanosoma brucei MetRS inhibition | inhibition, % at 11.9 µM | purified T. brucei MetRS, ATP depletion, Kinase-Glo luminescence | hit rate 0.4% among 360,000;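 active = inhibition above a per-plate cutoff of the control wells' mean inhibition plus 3 SD, cut at about 5.5% in these data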;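 also: 0% = DMSO wells median and 100% = median of wells with control inhibitor compound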
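assay system = parasite MetRS enzyme | timing = 15 min preincubation, 2 h reaction, all 25 °C | evaluation = percent inhibition relative to median high and low control wells | medium = HEPES buffer containing pyrophosphatase, BSA, spermine, DTT | compound = single dose, 11.9 µM final nominal, 0.9% final DMSO | detection = Kinase-Glo luminescence, ATP depletion format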
TbMetRS confirm = confirmation of Trypanosoma brucei MetRS inhibitors; hit rate 93% among 1,400; T. brucei MetRS enzyme, luminescence (ATP depletion); inhibition, % at 11.9 µM; shares compounds with TbMetRS inhib; in the data active = inhibition above about 7%
Jurkat tox = kills Jurkat cells in T. brucei MetRS counterscreen. shares compounds with TbMetRS inhib. Jurkat cells viability, ATP luminescence. inhibition, % at 8.3 µM. hit rate 12% among 1,400. AID 624413;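 also: 0% = vehicle and 100% = reference inhibitor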
TbMetRS FP orth = T. brucei MetRS inhibition, orthogonal assay. shares compounds with TbMetRS inhib. purified T. brucei MetRS, fluorescence polarization. inhibition, % at 11.9 µM. hit rate 44% among 1,400. AID 651607; in the data active = inhibition above about 17%;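 also: 0% = vehicle wells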
The depositor's hits bear a star; · = no result shown. Only some compounds are listed: those with a hit (about 1.6% of all), similar ones and a draw of the others. Rule as the data show it, unless noted: active = inhibition above about 15%; inactive = the rest.

SMILES	SUMO HTRF inh	14-3-3 Bad inh	p47phox inh	eIF4E-4G inh	p97 inhibitor	TbMetRS inhib	TbMetRS confirm	Jurkat tox	TbMetRS FP orth
COc1ccc(S(=O)(=O)NC(=O)C2(C)CCN2C(=O)C2CC2)cc1 (centres undefined)	·	·	·	·	·	11*	5.8*	-4	-5
O=C(CSc1nnc(Nc2ccccc2)s1)Nc1ccc(S(=O)(=O)N2CCOCC2)cc1	1	4	-28	-6	3	13*	29*	12	19*
Cc1ccccc1NC(=O)CCC(=O)N/N=C/c1c[nH]c2ccccc12	12	-5	-1	-3	4	0	·	·	·
O=C(Nc1ccccc1)Nc1cc(OCC(F)(F)F)cc(OCC(F)(F)F)c1	-12	28	-21	0	-1	6.9*	15*	89*	72*
CCOC(=O)c1ccc(-n2cnc(-c3ccc([N+](=O)[O-])cc3)c2)cc1	·	·	·	·	·	0	·	·	·
CN(C)C(=S)Oc1ccccc1-c1ccccc1OC(=S)N(C)C	3	·	·	·	·	0	·	·	·
CC1=CC(=O)N(c2ccn(C)n2)C1=O	11	-6	4	0	10	0	·	·	·
O=C(O)CSc1nnc(-c2ccc(Cl)cc2Cl)n1Cc1ccccc1	8	·	·	·	·	0	·	·	·
COc1ccc(N2CCN(CCNC(=O)Nc3ccc(Cl)cc3)CC2)cc1	-9	9	-6	1	2	12*	25*	7	13
COc1ccc(CN(C)S(=O)(=O)c2c(C)noc2C)cc1OC	·	·	·	·	·	0	·	·	·
OC(c1cc(F)cc(Cl)c1)c1ncc(-c2ccc(Cl)cc2)[nH]1 (centres undefined)	·	·	·	·	·	34*	69*	12	47*
N#C/C(=C/c1cccc(O)c1)C(=O)NCc1ccc(Cl)cc1	8	·	·	·	·	0	·	·	·
O=C1NC[C@@H](CCCCN2C[C@H](Cc3ccc(O)cc3)N(CC3CCCCC3)C(=O)C2=O)N(CC2CCCCC2)C1=O	·	·	·	·	·	0	·	·	·
Cc1ccc2nc(/C(C#N)=C/c3cn[nH]c3-c3ccc(F)cc3)[nH]c2c1	16	0	-51	4	10	24*	51*	57*	47*
CNC(=O)C1CC(=O)N(c2ccc(OCC(=O)Nc3ccccc3)cc2)C1 (centres undefined)	·	·	·	·	·	0	·	·	·
Cc1c(-c2ccc(Br)cc2)nc2ccccn12	4	-6	-15	1	4	12*	23*	0	13
Cc1ccnc(NCc2ccc(Br)cc2)c1	4	·	·	·	·	6.0*	15*	-1	6
C=CCc1cccc(/C=C/c2cc(=O)c3ccccc3[nH]2)c1O	16	6	-3	0	3	6.4*	19*	15*	8
O=c1[nH]c2cc3ccccc3cc2nc1-c1nnnn1C1CCCC1	·	·	·	·	·	52*	61*	69*	40*
Cc1cc(NS(=O)(=O)c2ccc(NC(=O)CSc3nc4ncc(Br)cc4[nH]3)cc2)nc(C)n1	29	-6	5	-3	6	6.1*	14*	-4	8
COc1ccc(C(c2c(C)n(C)n(-c3ccccc3)c2=O)c2c(C)n(C)n(-c3ccccc3)c2=O)cc1OC	8	·	·	·	·	0	·	·	·
CSc1nc2ccc3nc(NC(=O)c4ccc(Cl)s4)sc3c2s1	0	-1	-1	6	0	0	·	·	·
O=C(C[C@H]1C(=O)N(c2ccccc2)C[C@@H]1Cc1ccccc1)Nc1ccc(Br)cc1	·	·	·	·	·	7.6*	18*	3	11
CC1(c2nnnn2-c2ccc3c(c2)OCCO3)CCC(=O)N1CCCn1ccnc1 (centres undefined)	·	·	·	·	·	-1	·	·	·
CC1CN(S(=O)(=O)c2ccc(CN3C(=O)c4cccnc4C3=O)cc2)c2ccccc2O1 (centres undefined)	0	·	·	·	·	0	·	·	·
SMILES	SUMO HTRF inh	14-3-3 Bad inh	p47phox inh	eIF4E-4G inh	p97 inhibitor	TbMetRS inhib	TbMetRS confirm	Jurkat tox	TbMetRS FP orth
Cc1cccc(NC(=O)CN2C(=O)/C(=C3\SC(=S)N(CC4CCCO4)C3=O)c3ccccc32)c1 (centres undefined)	12	·	·	·	·	0	·	·	·
CC(O)(c1cccnc1)c1nc(-c2cccc(C(F)(F)F)c2)cs1 (centres undefined)	·	·	·	·	·	0	·	·	·
CCCCCc1ccc(CC(=O)N2CCOCC2)cc1	2	·	·	·	·	-1	·	·	·
COc1cc2cc(C(c3nnnn3C3CCCCC3)N(C)C3CCCCC3)c(=O)[nH]c2cc1OC (centres undefined)	-1	-1	-9	2	3	0	·	·	·
CCOC(=O)c1ccc2nc(C)c3c(c2c1)OC(C)C3 (centres undefined)	0	1	-10	-27	0	0	·	·	·
O=C(Nc1ccccc1)Nc1ccc(S(=O)(=O)N2CCCCC2)cc1	-4	-3	-35	-1	-4	7.8*	15*	7	23*
NS(=O)(=O)c1ccc(CCNC(=O)C(=O)c2c[nH]c3ccccc23)cc1	0	-3	-9	1	6	12*	26*	-5	10
CN(CCOc1ccccc1Cl)Cc1ccccc1	6	·	·	·	·	0	·	·	·
COc1ccccc1CC(Cc1nc2ccccc2[nH]1)c1nc2ccccc2[nH]1 (centres undefined)	-36	-9	-15	2	5	5.7*	11*	3	3
CCN(CC)C(=O)c1ccc(Oc2ccc([N+](=O)[O-])cc2Cl)cc1	-3	7	2	3	-3	5.9*	13*	8	11
O=C(Cn1c(/C=C/c2ccccc2)nc2ccccc21)Nc1ccc(F)cc1	13	5	-3	2	-5	32*	55*	8	39*

From PubChem BioAssay
